# Experimental data from ChEMBL document CHEMBL3580548, “Ervatamines A-I, Anti-inflammatory Monoterpenoid Indole Alkaloids with Diverse Skeletons from Ervatamia hainanensis” (J Nat Prod, 2015).
# Activity calls are given as the source filed them. The rule behind the calls is not given here.
# Test system: RAW264.7
# Test: Anti-inflammatory activity in mouse RAW264.7 cells assessed as LPS-stimulated inhibition of nitric oxide production incubated simultaneously with LPS for 24 hrs by Griess reagent based assay
# Assay type: functional, cell-based
# Details: not given
# In short: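 RAW264.7 cells grown in RPMI 1640 with 10% heat-inactivated FBS, penicillin 100 U/mL and streptomycin 100 μg/mL; 1 × 10^5 cells/well allowed to adhere 2 h at 37 °C, 5% CO2. Cells exposed to 1 μg/mL LPS for 24 h with or without compounds across a concentration range. Indomethacin as positive control. Nitrite in supernatant measured by Griess reagent. Run in triplicate; IC50 reported.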
row,Compound,inhibition
1,C/C=C1/C[N@+]2(C)CCc3c([nH]c4ccccc34)C(CO)(C(=O)[O-])[C@H]1CC2 (some centres not stated),inactive
2,COC(=O)[C@@]12C[C@H]3C[C@H]([C@H](C)O)[C@@H]1N(Cc1c2n(C=O)c2ccccc12)C3,inactive
3,COC(=O)[C@@]12C[C@@H]3C[C@@H](C(C)O)[C@@H]1N(CC[C@]21Nc2ccccc2C1=O)C3 (some centres not stated),inactive
4,C[N@@+]12CCc3c([nH]c4ccccc34)[C@](CO)(C(=O)[O-])[C@@H](CC1)/C(=C\CO)C2,inactive
5,C/C=C1/C[N@+]2(C)CCc3c([nH]c4ccccc34)[C@@H](C(=O)[O-])[C@H]1CC2,inactive
6,COC(=O)[C@@]12C[C@H]3C[C@H]([C@H](C)O)[C@@H]1N(CCc1c2[nH]c2ccccc12)C3CC(C)=O (some centres not stated),Active
7,COC(=O)[C@@]12C[C@H]3C[C@H](C(C)=O)[C@@H]1N(CCc1c2[nH]c2ccccc12)C3,Active
8,COC(=O)[C@]12C[C@@H]3CN(CCc4c1[nH]c1ccccc41)[C@H]2[C@@H]([C@H](C)O)C3O (some centres not stated),Active
9,C/C=C1/C[N@+]2(C)CCc3c([nH]c4ccccc34)[C@H](C(=O)[O-])[C@H]1CC2,inactive
10,C[C@H](O)[C@@H]1C[C@H]2C[C@H]3c4[nH]c5ccccc5c4CCN(C2)[C@@H]13,Active
11,CC[C@H]1C[C@@H]2C[C@@]3(C(=O)OC)c4[nH]c5ccccc5c4CCN(C2CO)[C@@H]13 (some centres not stated),Active
12,CC[C@H]1C[C@@H]2C[C@@]3(C(=O)OC)c4[nH]c5ccccc5c4CCN(C2CC(C)=O)[C@@H]13 (some centres not stated),Active

# Same assay, conditions: RAW264.7, 24 h
row,IC50,Compound
1,42.6 µM,COc1ccc2c(c1)c(CC(=O)O)c(C)n2C(=O)c1ccc(Cl)cc1 [INDOMETHACIN]
2,41.5 µM,CC[C@@]1(O)CC2[C@H]3C(C(=O)OC)=C4Nc5ccccc5C45CCN([C@H]25)[C@H]31 (some centres not stated)

row,Compound,IC50
1,CC[C@H]1C[C@@H]2CN3CCc4c([nH]c5ccccc45)[C@](C(=O)OC)(C2)[C@H]13 [CORONARIDINE],25.5 µM

# Test system: HL-60
# Test: Cytotoxicity against human HL60 cells by MTT assay
# Assay type: functional, cell-based
# Details: not given
row,Compound,IC50
1,COC(=O)[C@@]12C[C@H]3C[C@H](C(C)=O)[C@@H]1N(CCc1c2[nH]c2ccccc12)C3,48.5 µM

# Test system: not listed separately
# Test: Cytotoxicity against human 786-O cells by MTT assay
# Assay type: functional, cell-based
# Details: 786-0
row,Compound,IC50
1,COC(=O)[C@@]12C[C@H]3C[C@H](C(C)=O)[C@@H]1N(CCc1c2[nH]c2ccccc12)C3,27.3 µM
